Experimental data gathered from unrelated publications.
Each line is one published result; the experiments were not run side by side.

Structure (SMILES) | system | conditions | AUC(0-t)
Cc1ncsc1-c1ccc([C@H](CC(=O)N2CC3(C2)CN(c2ccc(C#Cc4ccc(C(=O)N5CCC(n6cc(-c7ccc8c(c7)CCN8C(=O)Cc7cccc(OC(F)(F)F)c7)c7c(N)ncnc76)CC5)cc4)cn2)C3)NC(=O)[C@@H]2C[C@@H](O)CN2C(=O)[C@@H](NC(=O)C2(F)CC2)C(C)(C)C)cc1 | male C57BL/6 mouse, plasma | intravenous, 1 mg/kg | 5920 ng·h/mL
NCc1ccc(-c2nn(Cc3ccccc3)c3ccccc23)o1 | male CD-1 mouse, plasma | oral, 10 mg/kg | 891 ng·h/mL
CN(C)C(=O)c1cc2cnc(Nc3ccc(-c4ccc5c(=O)cc(N6CCOCC6)oc5c4)cc3)nc2n1C1CCCC1.Cl | BALB/c mouse, plasma | intravenous, 2 mg/kg | 2790 ng·h/mL
CCOC(=O)c1c(NC(=O)CNC(C)C)sc2c1CCCCC2 | male mouse, plasma | intraperitoneal, 5 mg/kg, single dose | 300 ng·h/mL
CO[C@H]1/C=C/O[C@@]2(C)Oc3c(C)c(O)c4c(c3C2=O)C2=NC3(CCN(CC(C)C)CC3)NC2=C(NC(=O)/C(C)=C\C=C\[C@H](C)[C@H](O)[C@@H](C)[C@@H](O)[C@@H](C)[C@H](OC(C)=O)[C@@H]1C)C4=O | female CD-1 mouse, plasma | oral, 10 mg/kg | 11200 ng·h/mL
OCc1nc2ccc(NCc3ccc(C(F)(F)F)cc3)cc2[nH]1 | male BALB/c mouse, plasma | intravenous, 1 mg/kg | 482 ng·h/mL
OCc1ccc(-c2nn(Cc3ccccc3)c3ccccc23)o1 | male CD-1 mouse, plasma | intraperitoneal, 30 mg/kg | 3370 ng·h/mL
Cc1nc2ccc(OCc3ccc(C(F)(F)F)cc3)cc2[nH]1 | male BALB/c mouse, plasma | intravenous, 1 mg/kg | 3800 ng·h/mL
NCc1ccc(-c2nn(Cc3ccncc3)c3ccccc23)o1 | male CD-1 mouse, plasma | oral, 10 mg/kg | 314 ng·h/mL
Cc1cc(-c2ccnc3[nH]cc(F)c23)cc(F)c1[C@@]1(O)[C@H](C)CN(C2CCS(=O)(=O)CC2)C[C@@H]1C | male CD-1 mouse, plasma | intravenous, 1 mg/kg | 3020 ng·h/mL
O=C1CCC(N2Cc3cc(C4CCN(Cc5ccccc5)CC4)ccc3C2=O)C(=O)N1 (stereo not drawn) | male CD-1 mouse, plasma | intravenous, 1 mg/kg | 310 ng·h/mL
Cc1ccc2c(c1)C(=O)[C@]1(O)CCN(c3ccc4nc(C)ccc4c3)C1=N2.Cl | C57BL/6 mouse, plasma | subcutaneous, 2 mg/kg | 0.98 µM·h
COC1=CC(c2ccc[nH]2)=N/C1=C\c1[nH]c(Cc2ccc(OC(F)(F)F)cc2)cc1Cc1ccc(OC(F)(F)F)cc1 | male CD-1 mouse, plasma | oral, 40 mg/kg, single dose | 84100 ng·h/mL
Cc1ccc(OCC(=O)N[C@@H](Cc2c[nH]c3ccccc23)C(=O)OC(C)C)cc1 | male Sprague-Dawley mouse, plasma | oral, 20 mg/kg | 3260 ng·h/mL
C[C@@H](CN1CCC(n2c(=O)[nH]c3cc(Cl)ccc32)CC1)NC(=O)c1ccc2ccccc2c1 | male CD-1 mouse, brain | intravenous, 1 mg/kg, single dose | 0.302 ng·h/mL
Cc1cc(-c2ccnc3[nH]cc(F)c23)cc(F)c1[C@@]1(O)[C@H](C)CN(C(=O)CN)C[C@@H]1C | male CD-1 mouse, plasma | intravenous, 1 mg/kg | 18400 ng·h/mL
COC1=CC(c2ccc[nH]2)=N/C1=C\c1cc(Cc2ccc(OC(F)(F)F)cc2)c(C)[nH]1.Cl | male CD-1 mouse, liver | oral, 40 mg/kg, single dose | 101000 ng·h/mL
Cc1ncsc1-c1ccc([C@H](C)NC(=O)[C@@H]2C[C@@H](O)CN2C(=O)[C@@H](NC(=O)CCc2ccc(C#Cc3ccc(C(=O)NCCCn4cc(-c5ccc6c(c5)CCN6C(=O)Cc5cccc(OC(F)(F)F)c5)c5c(N)ncnc54)cc3)cn2)C(C)(C)C)cc1 | male C57BL/6 mouse, plasma | intravenous, 1 mg/kg | 6600 ng·h/mL
